Source: PubChem BioAssay (Broad Institute)
This is a sample that favours compounds with a hit; in the whole collection about 3.5% have one here.
Cneo AK release: Cryptococcus neoformans cell lysis inducers, primary screen, AK release luminescence, single concentration. C. neoformans lysis, adenylate kinase release luminescence, 4 h; normalised: neutral wells 0, clomiphene wells 100. hit rate 0.2% among 360,000. AID 651654, 2012. lysis activity, % at 15 µM;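 active = mean lysis activity across replicates of at least 80%, whatever share of replicates individually reach that level; inactive = mean lysis activity below 80%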
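Material: C. neoformans cells | Amount: Yeast cell density of 5 × 10^6 cells/mL | Medium: Fresh YPD growth medium | Dosing: Single dose | Times: Static 4 h at 37 °C with compound, 1 h detection | Detection: AK luminescence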
Wnt bcat act: Wnt/beta-catenin pathway activators, primary screen, cell-based, plate reader, single point. hit rate 1.2% among 300,000. activation, % at 9.35 µM. AID 743398, 2014. Wnt/beta-catenin reporter cell assay, activator; in the data active = activation above about 30%, passing the limit was not always enough; inconclusive = no clear call, values can overlap the other calls;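 note: 0% = neutral control wells and 100% = positive control wells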
esBAF inh: Bmi1 luciferase reporter increase in mESCs, primary screen, esBAF inhibitor project, mouse ES cells, Bmi1 luciferase knock-in, single point; 24 h; 100% = twice the neutral-well signal; hit rate 2% among 350,000; reporter increase, % at 12.5 µM; AID 602393, 2012; in the data active = activation above about 40%; inconclusive = no clear call, values can overlap the other calls;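 note: 0% = median of the plate's neutral control wells and 100% = double that signal; a rise in the Bmi1 reporter signal indicates esBAF inhibition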
MITF TRPM1 HTS: activators of MITF-driven TRPM1 promoter reporter, primary screen, cell-based, SK-MEL-5, luciferase, single point | SK-MEL-5 TRPM1-promoter luciferase, 24 h; % of positive control, neutral wells = 0 | activation, % at 12.5 µM | hit rate 0.75% among 300,000 | AID 588334, 2011;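 active = mean activation of at least 80% with every replicate also reaching 80%; inconclusive = mean reaches 80% but some replicate falls short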;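 note: 0% = neutral control wells and 100% = parthenolide positive control wells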
ERAP1 inh: human ERAP1 aminopeptidase inhibitors, primary screen, biochemical, single point, plate reader; AID 652197, 2013; inhibition, % at 10.7 µM; recombinant ERAP1, Leu-AMC fluorescence, 60 min; Endoplasmic reticulum aminopeptidase 1 (Homo sapiens), Q9NZ08; hit rate 0.15% among 340,000;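 active = mean replicate inhibition of at least 30%, or all replicates individually reaching that 30% level; inactive = mean below 30% and not every replicate reaching it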;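 note: 0% = neutral control wells and 100% = L-leucinethiol positive control wells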
Env fusion inh: inhibitors of HIV-1 Env-driven cell-cell fusion, primary screen, HeLa-JRFL effector, CEM21 target cells, luciferase; inhibition, % at 12.3 µM; hit rate 1.1% among 360,000; AID 651610, 2012;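 active = mean replicate inhibition score of at least 50 and every replicate individually at or above 50; inconclusive = only one of the two criteria met; inactive = mean below 50 and not all replicates reaching 50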;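 note: 0% = plate neutral controls and 100% = maraviroc near 300 nM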
* = called active by the depositor; u = inconclusive; x = not tested or not shown; [ ] = remark or other dose.

SMILES	Cneo AK release	Wnt bcat act	esBAF inh	MITF TRPM1 HTS	ERAP1 inh	Env fusion inh
CC(Sc1ccsc1[N+](=O)[O-])C(=O)NCc1ccccc1 (centres undefined)	x	54*	x	x	1	16
Cc1ccc(S(=O)(=O)N[C@H]2C=C[C@H](CC(=O)N3CCC(Cc4ccccc4)CC3)O[C@H]2CO)cc1	3	x	22	x	-1	76*[16.7 µM]
CCn1cc(Br)c(C(=O)Nc2ccc(F)c(Cl)c2)n1	-4	21	58*	x	x	-5
O=C1NCCc2c1[nH]c1ccc([N+](=O)[O-])cc21	x	-3	x	-4	-2	67*
O=C(COc1ccc(-c2nnc(N3CCCCC3)c3ccccc23)cc1)N1CCCCC1	-1	x	8	-10	x	x
CC(CCN1CCC(CN2C(=S)NCC2Cc2ccccc2)CC1)c1ccccc1 (centres undefined)	0	0	8	16	-4	66*
Cc1ccc(C)c(OCc2cc(C(=O)N3CCN(C(=O)c4ccco4)CC3)no2)c1	2	17	80*	34	0	-64
O=C(CCC1CCCC1)Nc1ccc(Br)cn1	2	x	55*	u	x	-38
COC(=O)c1ccc2nc(-c3cccc(Cl)c3)c(Cc3ccsc3)n2c1	1	15	55*	x	-2	20
CC(=O)OC(COC1C[C@@H]2CC[C@@]1(C)C2(C)C)C[N+]1(C)CCCCC1 (some centres undefined)	x	9	x	8	100*	-14
Cc1ccc(S(=O)(=O)N[C@H]2CC[C@H](CCn3cc(C4CCCC4)nn3)O[C@H]2CO)cc1	3	x	2	x	2	9[16.7 µM]
CNC(=O)c1cc(NC(=O)CCn2nc(-c3ccc(C)cc3)c3ccccc3c2=O)ccc1OC	-1	3	x	x	x	62*
C[C@H]1CN([C@@H](C)CO)C(=O)c2cc(-c3ccc(C#N)cc3)cnc2O[C@@H]1CN(C)C(=O)Nc1ccc(F)cc1	2	x	-1	x	0	-47[16.7 µM]
CCOC(=O)CC1(C)OCC(C[N+]2(C)CCCCC2)O1 (centres undefined)	x	-1	x	1	96*	3
COc1ccccc1NC(=O)NC1CCCc2ccccc21 (centres undefined)	-2	-1	x	-15	3	5
CO[C@H]1CN(C)C(=O)c2cc(NC(=O)C3CC3)ccc2OC[C@@H](C)N(C(=O)CN2CCOCC2)C[C@@H]1C	-3	x	-2	x	x	2[16.7 µM]
CC1CCc2sc(C(=O)NC(C)C3CCCO3)cc2C1 (centres undefined)	-2	2	x	30	-2	-29
OC(c1ccc(F)cc1)c1nc(-c2cnc3ccccc3c2)cs1 (centres undefined)	-9	23	48*	x	2	-30
O=C(NC(=S)Nc1ncccn1)c1ccc(F)cc1	4	7	62*	101*	2	-28
COC(=O)[C@H]1[C@H](CO)[C@H]2Cn3c(ccc(C4=CCCC4)c3=O)[C@H]2N1C(=O)C1CC1	3	x	-4	x	-15	x
COc1cc2nn(-c3ccccc3N)nc2cc1OC	x	42*	x	x	6	-16
CC[C@H](C)[C@@H]1NC(=O)[C@@H](CC(C)C)NC(=O)[C@H](C(C)C)NC(=O)[C@H]2CSSC[C@H](NC1=O)C(=O)N2	0	-3	-86	x	3	69*
Cc1ccn2c(C(=O)c3ccc(Cl)cc3)cnc2c1	-2	43*	x	u	x	-234
Cc1ccc(/C=N/NC(=O)c2nn(C)cc2Cl)cc1	x	x	x	68	x	-2
CCCC#Cc1ccc2c(c1)O[C@H](CN(C)C(=O)C1CCC1)[C@H](C)CN([C@H](C)CO)S2(=O)=O	0	x	0	x	0	15[16.7 µM]
SMILES	Cneo AK release	Wnt bcat act	esBAF inh	MITF TRPM1 HTS	ERAP1 inh	Env fusion inh
Nc1ccn([C@@H]2O[C@H](C(=O)NCc3ccc4c(c3)OCO4)[C@@H](O)[C@H]2O)c(=O)n1	1	2	2	x	x	77*
CC(NC(=O)c1ccc(N(C)C)cc1)C(c1cccs1)N1CCN(C)CC1 (centres undefined)	-1	x	43*	67	x	x
O=C(Nc1nc2ccccc2[nH]1)c1cccc(Cl)c1	3	32*	14	x	0	-269
COC(=O)c1cc(-c2c(C)nn(-c3ccccc3)c2C)n[nH]1	11	x	64*	29	x	x
CC1CCC2(CC1)NC(=O)N(Cc1cccc(C(F)(F)F)c1)C2=O (centres undefined)	x	92*	x	-6	-10	-1
NS(=O)(=O)c1cccc(NC(=O)CSc2nn(-c3ccccc3)c(=S)s2)c1	-1	-6	1	-5	x	27
O=C(Cn1cnc2ccccc21)N/N=C/C(Br)=C/c1ccccc1	x	37*	x	-5	x	x
COc1ccc(CNC(=S)Nc2ccccc2F)cc1	3	-1	10	-6	-3	-42
COc1cc(Cl)ccc1OCc1cc(C(=O)N2CCN(C)CC2)no1	-4	1	-3	14	0	-6
Nn1c(SCc2ccccc2F)nnc1-c1cccnc1	0	52*	x	x	4	-9
CC(Sc1nc2ccccc2c(=O)n1C)C(=O)N(C)C1CCCCC1 (centres undefined)	9	-3	-49	-27	0	62*
O=C(O)COCC(=O)N1CCN(c2cc(C(F)(F)F)nc3ccccc23)CC1	1	0	17	5	-1	-22
CCC(=O)N1CC2(CCN(Cc3ccccc3Cl)CC2)c2c([nH]c3cc(OC)ccc23)[C@@H]1CO	x	x	x	x	-1	x
C[C@@H]1CN([C@H](C)CO)C(=O)c2cc(-c3cccnc3)cnc2O[C@H]1CN(C)C(=O)C1CCOCC1	3	x	2	x	-2	5[16.7 µM]
COc1cc(/C=C2\SC(=O)N(CCN)C2=O)ccc1OS(=O)(=O)c1cc(C)ccc1C	x	39*	x	0	7	-13
COc1ccc(NC(=O)c2ccc(Cn3cc(Cl)cn3)cc2)cc1	2	0	8	17	-1	2
Cc1cccc(Nc2ncc3c(n2)CC(C)CC3=O)c1 (centres undefined)	-7	x	51*	u	x	x
CN1C(=O)c2cc(NC(=O)c3cscn3)ccc2OC[C@@H]2O[C@@H](CC(=O)NCc3ccc(Cl)c(Cl)c3)CC[C@H]21	1	x	5	x	-3	57*[16.7 µM]
O=C(Nc1nc(-c2ccc(Cl)s2)cs1)c1ccco1	x	0	x	52	x	-44
COc1ccc(CN(C)C[C@H]2Oc3c(NC(=O)NC(C)C)cccc3C(=O)N([C@@H](C)CO)C[C@H]2C)cc1	51	x	1	x	0	x
Cn1c(=O)n(-c2cccc(Cl)c2)c(=O)c2c3c(sc21)COC(C)(C)C3	1	-8	-2	-13	x	114*
O=C(CSCC(=O)Nc1nc(-c2ccc3c(c2)OCO3)cs1)Nc1nccs1	-2	24	44*	12	4	-1
O=C(CC(SCCO)c1ccc([N+](=O)[O-])cc1)c1ccco1 (centres undefined)	-1	5	6	7	2	-10
